Measured values as given in ChEMBL document CHEMBL1122239, “Synthesis and biological properties of new hexapeptide substrates for vitamin K dependent carboxylase. Evidence for X-Pro cis/trans amide bond interconversions in prothrombin precursor fragment 18-23” (J Med Chem, 1983).

B1: Vitamin K-dependent gamma-carboxylase (Rattus norvegicus), O88496 (protein)
chain: MAVHRGSARAAPASDKVQKNKPAQTSGLEQGSRMARIFGFEWADLSSWQSVVTLLNRPTDPANLAVFRFLFAFLMLLDIPQERGLSSLDRKYLDGLDVCRFPLLDALRPLPLDWMYLVYTIMFLGALGMMLGLWYRLSCMLFLLPYWYVFLLDKTSWNNHSYLYGLLAFQLTFMDANHYWSVDGLLSAQKKNAHVPLWNYTVLRGQIFIVYFIAGVKKLDADWVEGYSMEHLSRHWLFSPFKLVLSEELTSLLVVHWCGLLLDLSAGFLLFFDASRPIGLVFVSYFHCMNSQLFSIGMFPYVMLASSPLFCSAEWPRKLVARCPKRLQELLPAKAAPRPSASCVYKRARAKAGQKPGLRHHLGTVFTLLYLLEQLFLPYSHFLTQGYNNWTNGLYGYSWDMMVHSRSHQHVKITYRDGLTGELGYLNPGVFTQSRRWKDHADMLKQYATCLSLLLPKYNVTEPQIYFDIWVSINDRFQQRLFDPRVDIVQAVWSPFRRTPWVQPLLMDLSPWRTKLQDIKSSLDNHTEVVFIADFPGLHLENFVSEDLGNTSIQLLQGEVTVELVAEQKNQTLREGEKMQLPAGEYHKVYTVSSSPSCYMYIYVNTTEVALEQDLAYLQELKEKVENGSETGPLPPELQPLLEGEVKGGPEPTPLVQTFLRRQRKLQEIERRRNSPLHERFLRFVLRKLYVFRRSFLMTRISLRNLLFGRPSLEQLAQEVTYANLRPFEPVDESSASNTDSSDPHPSEPDSEHVHSEL

Columns and labels:
Format in all cases: functional
[1] = target: T1, Vitamin K-dependent gamma-carboxylase (Rattus norvegicus) (UniProt O88496); experiment: Compound was evaluated as substrates for vitamin K dependent carboxylase and percent CO2 incorporation was determined at 0.25 mM concentrations
T1 sequence (whole entry): B1 chain
Summary of the method: (§1)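 Vitamin K dependent carboxylase, which needs O2, reduced vitamin K and CO2, was given each hexapeptide directly as substrate at 0.25, 1, 4.25 or 5.5 mM. Carboxylation of Glu to Gla was reported as percent CO2 incorporation. The full assay procedure is given only by reference to earlier work.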

[2] = target: T1, Vitamin K-dependent gamma-carboxylase (Rattus norvegicus); experiment: Compound was evaluated as substrates for vitamin K dependent carboxylase and percent CO2 incorporation was determined at 1 mM concentrations; summary of the method: as §1
[3] = target: T1, Vitamin K-dependent gamma-carboxylase (Rattus norvegicus); experiment: Compound was evaluated as substrates for vitamin K dependent carboxylase and percent CO2 incorporation was determined at 4.25 mM concentrations; summary of the method: as §1
[4] = Carboxylation of 0.25 mM Phe-Leu-Glu-Glu-Leu at a concentration of 1 mM
Summary of the method: (§2)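 Inhibition format: the hexapeptide was added at 1, 4.25 or 5.5 mM to a carboxylase reaction containing 0.25 mM H-Phe-Leu-Glu-Glu-Leu-OH as the reference substrate. Carboxylation of the pentapeptide was reported as a percentage. The detailed assay procedure is given only by reference to earlier work.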

[5] = Carboxylation of 0.25 mM Phe-Leu-Glu-Glu-Leu at a concentration of 4.25 mM; summary of the method: as §2
[6] = target: T1, Vitamin K-dependent gamma-carboxylase (Rattus norvegicus); experiment: Compound was evaluated as substrates for vitamin K dependent carboxylase and percent CO2 incorporation was determined at 5.5 mM concentrations; summary of the method: as §1
[7] = Carboxylation of 0.25 mM Phe-Leu-Glu-Glu-Leu at a concentration of 5.5 mM; summary of the method: as §2
[8] = substrate: CC(C)C[C@H]1NC(=O)[C@H](N)CSSC[C@@H](C(=O)O)NC(=O)[C@@H]2CCCN2C(=O)[C@@H](CCC(=O)O)NC(=O)[C@H](CCC(=O)O)NC1=O; experiment: (§3) Compound was evaluated as substrates for vitamin K dependent carboxylase and percent CO2 incorporation was determined; summary of the method: as §1
[9] = substrate: COC(=O)[C@@H]1CSSC[C@@H](NC(C)=O)C(=O)N[C@H](CC(C)C)C(=O)N[C@@H](CCC(=O)O)C(=O)N[C@H](CCC(=O)O)C(=O)N2CCC[C@H]2C(=O)N1; experiment: as §3; summary of the method: as §1
[10] = substrate: CC(C)C[C@H](NC(=O)[C@@H](N)CC(N)=O)C(=O)N[C@@H](CCC(=O)O)C(=O)N[C@@H](CCCN=C(N)N)C(=O)N[C@@H](CCC(=O)O)C(=O)N[C@@H](CS)C(=O)O; experiment: (§4) Compound was evaluated as substrates for vitamin K dependent carboxylase; summary of the method: as §1
[11] = substrate: CC(C)C[C@H](NC(=O)[C@H](CC(N)=O)NC(=O)[C@H]1CSSC[C@H](NC(=O)[C@H](CCC(=O)O)NC(=O)[C@H](CCCN=C(N)N)NC(=O)[C@H](CCC(=O)O)NC(=O)[C@H](CC(C)C)NC(=O)[C@@H](N)CC(N)=O)C(=O)N[C@@H](CC(C)C)C(=O)N[C@H](CCC(=O)O)C(=O)N[C@@H](CCC(=O)O)C(=O)N2CCC[C@@H]2C(=O)N1)C(=O)N[C@@H](CCC(=O)O)C(=O)N[C@@H](CCCN=C(N)N)C(=O)N[C@@H](CCC(=O)O)C(=O)N[C@@H](CS)C(=O)O; experiment: as §4; summary of the method: as §1
[12] = substrate: CC(C)C[C@H](NC(=O)[C@H](CCC(=O)O)NC(=O)[C@H](CCC(=O)O)NC(=O)[C@H](CC(C)C)NC(=O)[C@@H](N)Cc1ccccc1)C(=O)O; experiment: as §4; summary of the method: as §1

Molecule	Incorporation [1]	Incorporation [2]	Incorporation [3]	Incorporation [4]	Incorporation [5]	Incorporation [6]	Incorporation [7]	Km [8]	Km [9]	Km [10]	Km [11]	Km [12]
CC(C)C[C@H]1NC(=O)[C@H](N)CSSC[C@@H](C(=O)O)NC(=O)[C@H](C)NC(=O)[C@@H](CCC(=O)O)NC(=O)[C@H](CCC(=O)O)NC1=O	50%	48%	56%	103%	85%	–	–	–	–	–	–	–
CC(C)C[C@H]1NC(=O)[C@H](N)CSSC[C@@H](C(=O)O)NC(=O)[C@@H]2CCCN2C(=O)[C@@H](CCC(=O)O)NC(=O)[C@H](CCC(=O)O)NC1=O	7.5%	7%	–	98%	–	8.7%	78%	–	–	–	–	–
CC(C)C[C@H]1NC(=O)[C@H](N)CSSC[C@@H](C(=O)O)NC(=O)[C@@H](C)NC(=O)[C@@H](CCC(=O)O)NC(=O)[C@H](CCC(=O)O)NC1=O	63%	60%	59%	94%	83%	–	–	–	–	–	–	–
COC(=O)[C@@H]1CSSC[C@@H](NC(C)=O)C(=O)N[C@H](CC(C)C)C(=O)N[C@@H](CCC(=O)O)C(=O)N[C@H](CCC(=O)O)C(=O)N2CCC[C@H]2C(=O)N1	3.3%	2.4%	–	51%	–	2.2%	54%	–	–	–	–	–
CC(C)C[C@H](NC(=O)[C@H](C)N)C(=O)N[C@@H](CCC(=O)O)C(=O)N[C@@H](CCC(=O)O)C(=O)N1CCC[C@@H]1C(=O)N[C@@H](C)C(=O)O	14%	16%	24%	99%	134%	–	–	–	–	–	–	–
B1	–	–	–	–	–	–	–	8 mM	8 mM	8 mM	0.001 mM	8 mM
